These results are taken from article PMC9977181 (Science Advances, 2023).

Experiment [1] deals with T1, ATM (Homo sapiens, UniProt Q13315). The experiment can be described thus: ATM-SPARK reporter imaging in living HEK293 cells, ATM activated by etoposide. Type of experiment: cell-based.
Another experiment addresses DNA-PK (Homo sapiens, UniProt P78527). The experiment can be described thus: Western blot of phosphorylated DNA-PK. Type of experiment: cell-based. As to conditions: HEK293 cells, NCS-induced DNA damage. In a few lines:
(§1)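 HEK293 cells were pretreated 1 h with a test compound titration starting at 1 μM, then given NCS (500 ng/ml) for 1 h. Lysates were resolved on 4–12% bis-tris gels, probed with primary antibodies (1:1000) and HRP secondaries, and detected by ECL on film. The phospho/total band ratio was normalized to DMSO-treated cells. IC50 was obtained by nonlinear fit.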
(A western blot detects proteins with antibodies after separation by electrophoresis.)

Experiment [2] has as its system ATM-deficient MDA-MB-231 cells. The experiment can be described thus: Growth inhibition with NCS in ATM-deficient MDA-MB-231 cells. Type of experiment: cell-based, human. The conditions noted are these: ATM-deficient cell line.
In experiment [3] the target is T1, ATM. The experiment can be described thus: ATM-SPARK ATM activity in HeLa or T98G cancer cells preincubated with inhibitor. Type of experiment: cell-based. The conditions noted are these: HeLa and T98G cells, ATM activated using etoposide.
The target in experiment [4] is T1, ATM. The experiment can be described thus: Western blot of phosphorylated ATM. In kind it is cell-based. The method in brief:
as §1

The subject of the next experiment is HeLa cells. The experiment can be described thus: HeLa cell growth assay. In kind it is cell-based, human.
Another experiment deals with ATR (Homo sapiens, UniProt Q13535). The experiment can be described thus: Western blot of phosphorylated ATR. In kind it is cell-based. The conditions noted are these: HEK293 cells, NCS-induced DNA damage. In a few lines: as §1
Experiment [5] addresses T1, ATM. In kind it is cell-based. As to conditions: HEK293 cells preincubated with NCS.
In experiment [6] the target is T1, ATM. The experiment can be described thus: ATM-SPARK activation by DNA-damaging drugs in U87 cells. In kind it is cell-based.

T1 sequence (Q13315 whole entry): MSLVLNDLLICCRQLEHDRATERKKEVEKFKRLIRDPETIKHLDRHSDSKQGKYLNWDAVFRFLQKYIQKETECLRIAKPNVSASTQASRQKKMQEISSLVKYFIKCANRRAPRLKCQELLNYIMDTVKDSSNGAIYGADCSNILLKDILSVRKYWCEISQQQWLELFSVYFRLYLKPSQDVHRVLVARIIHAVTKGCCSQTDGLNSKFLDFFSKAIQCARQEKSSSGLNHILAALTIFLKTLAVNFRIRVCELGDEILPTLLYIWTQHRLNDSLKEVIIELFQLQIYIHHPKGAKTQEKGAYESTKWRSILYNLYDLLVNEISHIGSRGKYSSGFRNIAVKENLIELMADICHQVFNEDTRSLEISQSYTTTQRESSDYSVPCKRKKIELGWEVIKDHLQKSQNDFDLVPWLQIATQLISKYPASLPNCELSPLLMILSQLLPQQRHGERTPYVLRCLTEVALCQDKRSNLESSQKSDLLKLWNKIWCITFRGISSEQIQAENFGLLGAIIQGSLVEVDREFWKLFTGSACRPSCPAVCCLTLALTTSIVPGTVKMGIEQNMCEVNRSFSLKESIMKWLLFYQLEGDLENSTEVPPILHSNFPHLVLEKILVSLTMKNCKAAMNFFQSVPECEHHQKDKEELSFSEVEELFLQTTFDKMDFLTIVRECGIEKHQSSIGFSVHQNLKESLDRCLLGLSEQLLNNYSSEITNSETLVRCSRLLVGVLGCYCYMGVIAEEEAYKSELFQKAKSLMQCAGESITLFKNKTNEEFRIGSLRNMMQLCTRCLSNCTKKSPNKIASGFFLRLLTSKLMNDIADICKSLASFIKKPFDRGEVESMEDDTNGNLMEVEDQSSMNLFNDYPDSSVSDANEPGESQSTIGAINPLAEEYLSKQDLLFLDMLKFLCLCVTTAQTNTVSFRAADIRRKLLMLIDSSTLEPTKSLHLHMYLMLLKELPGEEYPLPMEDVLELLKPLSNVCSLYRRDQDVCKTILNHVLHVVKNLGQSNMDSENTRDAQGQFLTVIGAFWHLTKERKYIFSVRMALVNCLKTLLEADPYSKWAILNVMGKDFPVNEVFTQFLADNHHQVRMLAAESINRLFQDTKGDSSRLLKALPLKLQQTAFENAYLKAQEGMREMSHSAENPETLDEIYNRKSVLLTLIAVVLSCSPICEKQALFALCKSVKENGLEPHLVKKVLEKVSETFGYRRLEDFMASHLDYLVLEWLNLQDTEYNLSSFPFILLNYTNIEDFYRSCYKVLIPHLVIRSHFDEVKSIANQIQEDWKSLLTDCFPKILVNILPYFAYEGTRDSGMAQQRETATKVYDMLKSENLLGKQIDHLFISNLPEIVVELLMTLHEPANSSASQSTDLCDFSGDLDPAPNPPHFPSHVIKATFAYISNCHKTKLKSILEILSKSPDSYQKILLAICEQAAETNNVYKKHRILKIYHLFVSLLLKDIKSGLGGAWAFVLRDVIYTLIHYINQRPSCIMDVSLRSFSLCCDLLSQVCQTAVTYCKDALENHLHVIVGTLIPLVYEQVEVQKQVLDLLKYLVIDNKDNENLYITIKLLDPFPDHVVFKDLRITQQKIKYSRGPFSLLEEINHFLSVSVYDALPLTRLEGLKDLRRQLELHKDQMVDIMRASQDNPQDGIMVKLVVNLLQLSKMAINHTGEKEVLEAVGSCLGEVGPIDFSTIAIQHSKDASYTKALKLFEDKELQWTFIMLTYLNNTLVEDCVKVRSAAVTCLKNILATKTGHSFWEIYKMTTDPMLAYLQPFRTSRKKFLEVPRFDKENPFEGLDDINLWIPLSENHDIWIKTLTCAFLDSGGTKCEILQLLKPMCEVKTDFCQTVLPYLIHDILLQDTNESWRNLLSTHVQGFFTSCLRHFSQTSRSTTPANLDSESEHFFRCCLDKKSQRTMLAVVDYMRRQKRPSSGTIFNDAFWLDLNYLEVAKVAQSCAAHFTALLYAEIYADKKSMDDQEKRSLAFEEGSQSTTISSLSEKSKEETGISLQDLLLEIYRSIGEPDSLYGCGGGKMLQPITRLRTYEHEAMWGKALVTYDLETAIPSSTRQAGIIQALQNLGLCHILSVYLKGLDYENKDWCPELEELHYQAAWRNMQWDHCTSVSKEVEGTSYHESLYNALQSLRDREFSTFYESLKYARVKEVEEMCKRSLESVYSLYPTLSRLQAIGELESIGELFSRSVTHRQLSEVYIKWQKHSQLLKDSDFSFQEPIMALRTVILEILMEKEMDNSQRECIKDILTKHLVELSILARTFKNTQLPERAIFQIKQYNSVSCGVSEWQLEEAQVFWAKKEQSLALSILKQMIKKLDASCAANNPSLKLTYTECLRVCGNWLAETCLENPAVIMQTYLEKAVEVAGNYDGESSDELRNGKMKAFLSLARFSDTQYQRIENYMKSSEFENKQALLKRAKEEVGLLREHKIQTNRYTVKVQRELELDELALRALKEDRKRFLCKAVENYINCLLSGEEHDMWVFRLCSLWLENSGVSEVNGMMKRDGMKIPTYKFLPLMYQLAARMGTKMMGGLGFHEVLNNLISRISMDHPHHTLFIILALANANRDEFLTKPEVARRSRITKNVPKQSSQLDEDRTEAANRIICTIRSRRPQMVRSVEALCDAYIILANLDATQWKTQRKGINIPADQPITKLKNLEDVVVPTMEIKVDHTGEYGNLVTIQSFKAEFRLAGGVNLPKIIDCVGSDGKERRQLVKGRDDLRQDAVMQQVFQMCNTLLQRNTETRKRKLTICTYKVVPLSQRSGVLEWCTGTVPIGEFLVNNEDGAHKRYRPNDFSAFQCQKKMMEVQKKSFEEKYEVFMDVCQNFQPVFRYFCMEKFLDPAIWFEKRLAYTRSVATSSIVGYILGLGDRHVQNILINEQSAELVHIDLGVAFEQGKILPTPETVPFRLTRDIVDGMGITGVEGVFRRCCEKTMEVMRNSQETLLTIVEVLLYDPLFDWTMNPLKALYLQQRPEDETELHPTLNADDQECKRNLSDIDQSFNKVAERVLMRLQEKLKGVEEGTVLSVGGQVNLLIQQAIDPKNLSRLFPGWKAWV

As for `O=C1NC(=O)/C(=C\c2ccc3nccnc3c2)S1` [AS605240], on ATM [1] (1 μM compound), the “ATM activity in inhibitor-incubated cells (ATM-SPARK signal), screening” value is given as “blocked ATM”.

As usually defined, the IC50 is the point on the concentration scale where inhibition reaches its midpoint. Regarding `COc1ccc(-c2ccc3ncc4c(c3c2)n(-c2ccc(N3CCNCC3)c(C(F)(F)F)c2)c(=O)n4C)cn1` [BGT226], at DNA-PK, the “fold lower activity against DNA-PK than against ATM” value is reported as 30 fold. For the same molecule, the “effect in growth inhibition when combined with NCS” value in [2] is recorded as “lost”. For the same molecule, the “activity against ATM in cancer cells (ATM-SPARK)” value at ATM [3] is recorded as “potent activity against ATM”. On ATM [4], this molecule registered an IC50 of 3.1 ± 0.8 nM. Also, in the experiment on HeLa cells (NCS + 4 nM or 11 nM inhibitor (fig. S26)), the “sensitization of growth inhibition in response to NCS treatment” value is recorded as “sensitizes”. For the same molecule, the “inhibition of ATR (pATR 1989 Western blot)” value on ATR is given as “no inhibitory activity”.

Turning to `O=c1cc(-c2cccc3c2Sc2ccccc2S3)oc(N2CCOCC2)c1` [KU-55933], at ATM [5], the “half-time of ATM-SPARK droplet disassembly” value was ~ 1.5 min and the “time to disassembly of ATM-SPARK reporter droplets after inhibitor addition” value is at most 4 min.

For the molecule `CN1CCN(c2ccc(-n3cc(-c4ccncc4OCC4CCNCC4)cn3)cc2)CC1` [MELK-8A], the “inhibitory activity against ATM (ATM-SPARK signal)” value at ATM [1] is reported as “no activity against ATM”.

With `CC[C@@]1(O)C(=O)OCc2c1cc1n(c2=O)Cc2cc3ccccc3nc2-1` [camptothecin], the “activation of ATM (ATM-SPARK signal)” value at ATM [6] is on record as “failed to activate ATM”.

Consider neocarzinostatin [NCS], for which the “inhibition of cancer cell proliferation by NCS itself” value in the experiment on HeLa cells (NCS 180 ng/ml, 3 days) is on record as ~ 35%.
